# Experimental data from different studies.
# Lines come from different studies, so protocols differ.
# Target: D(1A) dopamine receptor (DRD1, Homo sapiens, UniProt P21728)
SMILES,observed,technique,concentration,endpoint,value
CC(Cc1ccccc1)NCCn1cnc2c1c(=O)n(C)c(=O)n2C (stereo not drawn),ligand displacement,radioligand,10 µM,inhibition,8%
COc1ccc(S(=O)(=O)N2CCCCC2)cc1C,ligand displacement,radioligand,10 µM,inhibition,< 30%
C[C@H](C(=O)N[C@H]1COc2ccccc2[C@@H]1S(C)(=O)=O)c1ccc(F)cc1,cell-free assay,,10 µM,inhibition,-6%
Cn1cncc1[C@@](O)(COc1ccc(C#N)cc1-c1ccc(OC(F)(F)F)cc1)c1ccc(C#N)cc1,ligand displacement,,10 µM,inhibition,19%
Clc1ccc2c(C3CCN(CCc4c[nH]c5ccccc45)CC3)c[nH]c2c1,ligand displacement,radioligand,10 µM,inhibition,100%
COCc1c(-c2cc3cc(C)cc(OC)c3s2)c2c(N)ncnn2c1CN1CCNC(=O)C1,ligand displacement,radioligand,10 µM,inhibition,10%
CC(C)N1CCC[C@H]1CNC(=O)c1cn(C2CCCC2)c(=O)c2c1c1ccccc1n2C,ligand displacement,radioligand,10 µM,inhibition,5%
CN(CCN1CCC(OC(=O)Nc2ccccc2-c2ccccc2)CC1)C(=O)c1ccc(CN2CCC(C(N)=O)CC2)cc1,ligand displacement,radioligand,1 µM,inhibition,1%
CCN(CC)CCCC[C@H](NC(=O)[C@H](CC(C)C)NC(=O)[C@H](C)NC(=O)[C@H](Cc1ccccc1)NC(=O)c1ccc(C(C)(C)C)cc1)C(=O)N[C@@H](CO)C(=O)OC,ligand displacement,radioligand,10 µM,inhibition,4%
c1ccc(C(NCCNC(c2ccccc2)c2ccccc2)c2ccccc2)cc1,cell-free assay,,10 µM,inhibition,24%
Cc1c(N2CCNCC2)nc2ccc(Br)cc2c1C(=O)NC[C@H](CCC(=O)O)c1ccccc1Cl,ligand displacement,,10 µM,inhibition,31.6%
Nc1ncc(-c2nc(N3CCOCC3)nc(N3CCOCC3)n2)c(C(F)F)n1,cell-free assay,radioligand,10 µM,remaining signal,90.9%
